CSN deneddyl inh: blocks human CSN-mediated cullin deneddylation. Q92905. Purified CSN, SCF-Nedd8-OG deneddylation, fluorescence polarization. inhibition, % at 12.5 µM. hit rate 0.38% among 360,000;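 active = pattern-corrected inhibition above about 35%, with an unprinted fluorescence ratio check between 0.5 and 1.5, limit read from the data, passing the limit was not always enough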
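test system = HEK293T-derived human Csn5 enzyme | amount = 0.24 nM Csn5 enzyme, final concentration | medium = Tris/NaCl/DTT buffer, pH 7.5 | schedule = 90 min reaction at room temperature | signal = FP | evaluation = inhibition of Csn5 cleavage, % | compound dosing = single dose of 12.5 µM compound with 0.25% DMSO | probe or stimulus = 10 nM SCFSkp2-Nedd8OG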
TbMetRS inhib: Trypanosoma brucei MetRS inhibition | purified T. brucei MetRS, ATP depletion, Kinase-Glo luminescence | inhibition, % at 11.9 µM | hit rate 0.4% among 360,000 | AID 624268;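 active = inhibition above a per-plate cutoff of the control wells' mean inhibition plus 3 SD, cut at about 5.5% in these data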
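Test system: purified T. brucei MetRS enzyme. Also added: ATP, methionine and E. coli bulk tRNA substrates. Compound: 11.9 µM single point. Schedule: 15 min enzyme-compound preincubation, 2 h reaction, 10 min detection, 25 °C. Signal: luciferase luminescence of residual ATP, Kinase-Glo. Evaluation: percent inhibition versus plate control medians. Controls: DMSO wells, low control.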
Neddylation inh: inhibitors of human cullin neddylation; P61081+Q13564; TR-FRET cullin neddylation, biochemical; inhibition, % at 25 µM; hit rate 0.58% among 360,000; in the data active = inhibition above about 36%
Target sequence (P61081 whole entry, looked up): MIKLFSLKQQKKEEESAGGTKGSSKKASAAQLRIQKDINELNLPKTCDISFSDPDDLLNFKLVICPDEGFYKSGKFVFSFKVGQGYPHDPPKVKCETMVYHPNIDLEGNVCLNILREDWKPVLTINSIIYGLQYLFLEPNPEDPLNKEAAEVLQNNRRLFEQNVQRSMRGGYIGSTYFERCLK
Target sequence (Q13564 whole entry, looked up): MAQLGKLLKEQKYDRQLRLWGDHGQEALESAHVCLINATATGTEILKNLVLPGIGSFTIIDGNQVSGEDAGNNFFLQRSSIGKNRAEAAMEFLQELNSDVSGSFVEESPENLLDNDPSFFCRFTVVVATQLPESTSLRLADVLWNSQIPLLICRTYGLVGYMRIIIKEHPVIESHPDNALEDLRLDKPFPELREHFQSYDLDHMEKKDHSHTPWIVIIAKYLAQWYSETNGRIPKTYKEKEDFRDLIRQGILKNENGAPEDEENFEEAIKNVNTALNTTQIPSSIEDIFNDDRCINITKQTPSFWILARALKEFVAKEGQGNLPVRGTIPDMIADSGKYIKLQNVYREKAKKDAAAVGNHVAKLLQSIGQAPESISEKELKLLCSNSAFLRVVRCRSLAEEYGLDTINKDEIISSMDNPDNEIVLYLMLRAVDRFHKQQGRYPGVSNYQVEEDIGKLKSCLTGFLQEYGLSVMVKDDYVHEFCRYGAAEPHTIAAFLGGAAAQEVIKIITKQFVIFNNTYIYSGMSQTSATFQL
Rpn11 block: blocks the human proteasome subunit Rpn11; inhibition, % at 20 µM; O00487; human 26S proteasome, Ub4-pepOG fluorescence polarization; 20S core pre-blocked with epoxomicin; hit rate 0.59% among 360,000;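 active = inhibition at 20 µM, scaled to each plate's controls, above about 33%, limit read from the data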
PREPL inhibitor: inhibits the human prolyl oligopeptidase-like enzyme; recombinant PREPL, fluorescence polarization activity-based probe; inhibition, % at 5.96 µM; Q4J6C6; AID 2751; hit rate 0.68% among 320,000; in the data active = inhibition above about 43%
HNF4A DNA FP: change in binding of human HNF4 alpha to DNA; HNF4a-FITC DNA binding, fluorescence polarization, 1 h; P41235; activity change, % at 10 µM; hit rate 0.3% among 360,000; AID 1224865; in the data active = activity change above about 30%, passing the limit was not always enough
Neddyl inh conf: cullin neddylation inhibition, confirmation; shares compounds with Neddylation inh; TR-FRET cullin neddylation biochemical assay; calls only at 25 µM; hit rate 13% among 1,800; AID 652217; in the data active = inhibition above about 40%;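 also: neddylation substrate is the cullin 1 ring ligase complex with SKP2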
Hits are given with their value; - = inactive; . = no result shown; + = active, no number. Sampled rows, rich in hits. Any-hit rate of the full collection: about 2.4%.

SMILES	CSN deneddyl inh	TbMetRS inhib	Neddylation inh	Rpn11 block	PREPL inhibitor	HNF4A DNA FP	Neddyl inh conf
COc1ccc(NC(=O)CN(C)C(=O)/C=C/c2cn(-c3ccccc3)nc2-c2cccs2)cc1	-	-	44.3	-	-	-	-
Cc1nn(-c2ccccc2)c(N)c1C1(O)C(=O)N(C(C)C)c2ccccc21 (stereo unspecified)	-	-	-	-	-	-	.
Cc1ccc2nc3ccc(N4CCCCCCC4)nn3c(=O)c2c1	-	-	53	-	-	-	-
Cn1nc(/C=C/c2ccccc2)ccc1=O	-	-	50	-	-	-	-
CN(C)c1nc(N(C)C)c2cnn(C)c2n1	-	-	-	-	.	-	.
Cc1ccc(C2=NC(=O)/C(=C/c3cc(O)c(O)c(Br)c3)S2)cc1	-	-	-	-	.	-	.
O=C(NC1CCCC1)C(c1ccccc1)n1c(CSCCOc2ccccc2)nc2ccccc21 (stereo unspecified)	-	-	-	.	.	-	.
CN(C)c1ccc(/C=C2\c3ccccc3C(=O)N2c2ccccc2)cn1	-	-	-	.	.	-	.
Cn1cnc(S(=O)(=O)Nc2ccc(OC(F)F)cc2)c1	-	-	49.0	-	-	-	-
O=C(NCc1nc2ccccc2[nH]1)c1ccc(S(=O)(=O)N2CCCC2)cc1	-	-	-	-	-	-	.
Cc1ccc(C(=O)N/N=C/c2ccc(N3CCOCC3)cc2)c(C)c1	-	-	41	-	-	-	-
N#C/C(=C\c1cn(Cc2ccc(C#N)cc2)c2ccccc12)C(=O)NCc1cccs1	-	-	43	-	-	-	.
CCCCN(CC)CCNC(=O)c1cn(CCOC)c(=O)c2c1c1ccccc1n2C	-	-	-	-	-	-	.
COc1ccc(NC(=O)NCCCCc2ccccc2)cc1	-	-	-	-	.	-	.
N#CC1(C#N)COC23CCCCC2C1(C#N)C(=N)O3 (stereo unspecified)	-	-	42	-	-	-	.
C[C@H](CO)N1C[C@H](C)[C@@H](CN(C)S(=O)(=O)c2ccccc2)Oc2ccc(NC(=O)Nc3ccc4c(c3)OCO4)cc2C1=O	-	-	-	-	-	-	.
COC(=O)CCCNC(=O)c1ccccn1	-	-	-	-	-	-	.
CC1CCCCN1C(=O)CN1CCC(c2nc3ccc(Cl)cc3[nH]2)CC1 (stereo unspecified)	-	-	-	-	-	-	.
O=[N+]([O-])c1cccc(N(CC(O)CN2CCCCC2)S(=O)(=O)c2ccccc2)c1 (stereo unspecified)	-	-	-	-	-	-	.
CC(NC(=O)CSc1nc2sc3c(c2c(=O)n1-c1ccccc1)CCCC3)c1ccccc1 (stereo unspecified)	-	-	-	-	-	-	.
CCC(=O)Nc1ccc(C(=O)CSc2nnc(-c3ccc(NS(=O)(=O)CC)cc3)o2)cc1OC	-	-	44	-	-	-	-
COc1ccc(OC)c(/C=C/C(=O)OCC(=O)NC2CCCCCCC2)c1	-	-	59	-	-	-	.
CC(OC(=O)CC(C)c1ccccc1)C(=O)Nc1ccc(Cl)cn1 (stereo unspecified)	43.2	-	-	-	.	-	.
CCOC(=O)c1ccc(N(C(=O)c2ccco2)C(C(=O)NC2CCCC2)c2ccncc2)cc1 (stereo unspecified)	-	-	-	-	-	-	.
CCOc1cc(/C=N/NC(=O)c2cc(C)n(-c3ccc(F)cc3)c2C)ccc1O	-	-	40	-	-	-	-
SMILES	CSN deneddyl inh	TbMetRS inhib	Neddylation inh	Rpn11 block	PREPL inhibitor	HNF4A DNA FP	Neddyl inh conf
CNc1cc(-c2cccc(OC)c2F)nc2ccnn12	-	-	.	-	.	-	.
COc1ccc(-c2[nH]c(-c3cccc(OC)c3)nc2SCC(=O)NCc2ccco2)cc1	-	-	42	-	-	-	-
Cc1cccc(-n2ncc3c(NCCCO)ncnc32)c1	-	-	39	-	-	-	-
N#Cc1cc(N2CCOCC2)nc2ccccc12	-	-	36	-	-	-	-
Cc1nn(-c2ccccc2)c2c1P(=O)(O)/C(=C1\N(C)c3ccccc3C1(C)C)C=N2	-	-	45	-	-	-	-
CN(C)C(=O)Nc1ccccc1CC[N+](=O)[O-]	-	-	-	-	-	-	.
CCn1nc(NC(=O)C(C)C)c2cc3ccc(C)cc3nc21	-	-	39.4	-	-	-	-
CCCC(=O)N1CCC1(C)C(=O)NCc1ccccc1SC (stereo unspecified)	-	-	-	-	.	-	.
COc1ccc(NC(=O)CN(C)C(=O)c2ccc(C)c(S(=O)(=O)N3CCCCC3)c2)cc1	-	-	-	-	.	-	.
O=C(CCN1C(=O)/C(=C/c2ccccc2)SC1=S)Nc1ccccn1	-	-	-	-	-	-	.
Clc1ccc(-c2nc(N3CCOCC3)nc3ccccc23)cc1	-	-	44	-	-	-	.
CN(C)c1oc(-c2ccccc2Cl)nc1C#N	-	-	41	-	-	-	-
Cc1c(C(=O)NN)nn(-c2ccc(Cl)cc2)c(=O)c1C#N	-	-	-	-	-	-	.
COc1ccc(-c2cc(C(F)(F)F)n3nc(C(=O)N4CCCCC4)cc3n2)cc1OC	-	-	38.1	-	-	-	-
Nc1nc(Br)c2c(F)cccc2c1-c1ccc(F)cc1	-	-	40	-	-	-	-
CCN(CC)CCN(C(=O)c1ccc2c(c1)OCCO2)c1nc2cc3c(cc2s1)OCO3	-	-	-	-	-	-	.
N=c1c(C(=O)NCc2ccc(F)cc2)cc2c(=O)n3ccccc3nc2n1Cc1ccco1	-	-	52	-	-	-	.
COc1ccccc1N1CCN(CC(O)c2ccc3cc[nH]c3c2)CC1 (stereo unspecified)	-	-	43.9	-	-	-	-
Cc1ccc2nc(NCCCN3CCOCC3)c(C=NCCCN3CCOCC3)c(=O)n2c1	-	-	42	-	.	-	-
CCCc1c(C(=O)N/N=C/c2ccc3c(c2)OCO3)nnn1-c1nonc1N	-	-	41.8	-	.	-	-
Cc1ccccc1S(=O)(=O)N1CCN(c2ccc3c(c2)C2CC3CCN2C(=O)OCc2ccccc2)CC1 (stereo unspecified)	-	-	-	-	.	-	.
O=C(NNC(=O)c1csc(-c2cnccc2C(F)(F)F)n1)c1ccc(C(F)(F)F)cc1	-	-	42	-	-	-	-
COc1ccc(NC(=O)CCC(=O)N(Cc2ccc(OC)c(OC)c2)c2nccs2)c(OC)c1	-	-	-	-	-	-	.
CN1OC[C@@H]2CN[C@H](c3ccc(-c4cc5ccccc5o4)cc3)C[C@@H]21	-	-	-	-	.	-	.
CC(O)(c1ccc(F)c(F)c1)c1nc(-c2cc3ccccc3o2)cs1 (stereo unspecified)	-	-	-	-	.	-	.
CCOC(=O)Cn1c(=NC(=O)CN2C(=O)CCC2=O)sc2cc(S(N)(=O)=O)ccc21	-	-	-	-	-	-	.
COc1ccc(-c2nc3nc(C)c(Cc4ccccc4)c(=O)n3[nH]2)cc1	-	-	46	-	-	-	.
O=C(CCc1c[nH]c2ccccc12)N1CCN(c2ccc(F)cc2)CC1	-	-	-	-	-	-	.
